Results on 22 compounds are retold here after ChEMBL document CHEMBL1140071, “A new synthetic access to furo[3,2-f]chromene analogues of an antimycobacterial” (2008).

Test [1] deals with Mycobacterium tuberculosis. Nature of the test: Antimycobacterial activity against Mycobacterium tuberculosis H37Rv after 6 days by microdilution resazurin assay. The format is functional. The following applies: 144 h. The method, boiled down: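 Inoculum of virulent M. tuberculosis H37Rv grown in Dubos broth plus 10% ADC. Compounds from 50 mg/mL DMSO stocks, serially diluted twofold in Dubos medium (500 down to 0.9), with DMSO and isoniazid controls. Incubated 6 days at 37 °C, then 0.01% resazurin for 24 h more. MIC read as the lowest concentration without the blue-to-pink shift.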

Test [2] deals with Mycolicibacterium smegmatis. Description: Antimycobacterial activity against Mycobacterium smegmatis mc2 155 after 48 hrs by microdilution resazurin assay. The test is classed as functional. The following applies: str. MC2 155, 48 h. The method in brief:
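M. smegmatis mc²155 inoculum grown in Dubos medium with 10% ADC. Twofold serial drug dilutions (from 500 to 0.9) in Dubos medium, from 50 mg/mL DMSO stocks. DMSO and isoniazid controls. Sealed plates at 37 °C for 48 h, then 0.01% resazurin added for another 24 h at 37 °C. MIC is the lowest concentration preventing the blue-to-pink change.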

Converted amounts (≈) assume the structure as drawn. A value given as a limit tells only on which side of the number the result lay.

For `CC1(C)C=Cc2c(ccc3oc4c(c23)CCCC4)O1`, the MIC95 was 120 µg/mL (≈ 472 µM) in test [1] and more than 500 µg/mL in test [2].

For the compound `CC1(C)C=Cc2c(ccc3oc4ccccc4c23)O1`, the MIC95 in test [1] and in test [2] was 10 µg/mL (≈ 40 µM) in each case.

For the compound `CC1(C)CCc2c(ccc3oc4ccccc4c23)O1`, the MIC95 in test [1] and in test [2] was 10 µg/mL (≈ 39.6 µM) throughout.

As for `CC1(C)CCc2c(ccc3oc(-c4cccnc4)cc23)O1`, the MIC95 was 10 µg/mL (≈ 35.8 µM) in test [1] and 6.2 µg/mL (≈ 22.2 µM) in test [2].

Turning to `Cc1c(-c2ccncc2)oc2ccc3c(c12)C=CC(C)(C)O3`, the MIC95 in test [1] amounted to 3 µg/mL (≈ 10.3 µM); in test [2], 6.2 µg/mL (≈ 21.3 µM).

As to `Oc1ccc2oc(-c3ccccc3)cc2c1`, the MIC95 in test [1] was 125 µg/mL (≈ 595 µM); in test [2], 8 µg/mL (≈ 38.1 µM).

In the case of `Oc1ccc2oc(-c3ccncc3)cc2c1`, the MIC95 in test [1] is more than 10 µg/mL; in test [2] it was more than 50 µg/mL.

`C#CC(C)(C)Oc1ccc2oc(-c3ccncc3)cc2c1`: the MIC95 in test [1] was determined as 16 µg/mL (≈ 57.7 µM); in test [2] it was 25 µg/mL (≈ 90.1 µM).

As to `CC1(C)C=Cc2c(ccc3c2C2CCCOC2O3)O1` (centres undefined), the MIC95 stood at 250 µg/mL (≈ 968 µM) in test [1] and 125 µg/mL (≈ 484 µM) in test [2].

Regarding `CC1(C)C=Cc2c(ccc3oc(-c4cccc(Br)n4)cc23)O1`, the figures for the MIC95 in test [1] and in test [2] were more than 10 µg/mL and more than 50 µg/mL, respectively.

On to `CN(C)CCCNc1ccc(-c2cc3c4c(ccc3o2)OC(C)(C)C=C4)cn1`, for which the figures for the MIC95 in test [1] and in test [2] were 10 µg/mL (≈ 26.5 µM) and 12.5 µg/mL (≈ 33.1 µM), respectively.

Consider `CC(=O)OCCCc1coc2ccc3c(c12)C=CC(C)(C)O3`, for which the MIC95 in test [1] and in test [2] was more than 500 µg/mL each time.

In the case of `CC1(C)C=Cc2c(ccc3occ(CCCO)c23)O1`, the MIC95 in test [1] was 125 µg/mL (≈ 484 µM); in test [2], 62 µg/mL (≈ 240 µM).

On to `O=Cc1c(O)ccc2c1C1CCCOC1O2` (centres undefined), for which the results for the MIC95 in test [1] and in test [2] were 125 µg/mL (≈ 568 µM) and more than 125 µg/mL, respectively.

Turning to `CC1(C)CCc2c(ccc3oc(-c4ccccn4)cc23)O1`, the MIC95 in test [1] was 10 µg/mL (≈ 35.8 µM); in test [2], 25 µg/mL (≈ 89.5 µM).

Regarding `Cc1c(-c2ccncc2)oc2ccc(O)cc12`, the MIC95 in test [1] was more than 10 µg/mL; in test [2], more than 50 µg/mL.

For the compound `CC1(C)C=Cc2c(ccc3oc(-c4ccncc4)cc23)O1`, the MIC95 in test [1] turned out to be 2.5 µg/mL (≈ 9.01 µM); in test [2], 3 µg/mL (≈ 10.8 µM).

Take `CN(C)CCCNc1cccc(-c2cc3c4c(ccc3o2)OC(C)(C)C=C4)n1`: the MIC95 in test [1] was 10 µg/mL (≈ 26.5 µM); in test [2], 12.5 µg/mL (≈ 33.1 µM).

For the compound `CC1(C)C=Cc2c(ccc3oc(-c4ccccc4)cc23)O1`, the MIC95 is 32 µg/mL (≈ 116 µM) in test [1] and more than 500 µg/mL in test [2].

As for `CC1(C)C=Cc2c(ccc3oc(-c4ccc(Br)nc4)cc23)O1`, the MIC95 in test [1] is more than 10 µg/mL; in test [2], more than 50 µg/mL.

`Cc1cc2c3c(ccc2o1)OC(C)(C)C=C3`: the MIC95 in test [1] and in test [2] was more than 500 µg/mL throughout.

Turning to `NNC(=O)c1ccncc1` [ISONIAZID], the MIC95 was found to be 0.1 µg/mL (≈ 0.729 µM) in test [1] and 12 µg/mL (≈ 87.5 µM) in test [2].
